Assay results as given in the EternaBench riboswitch data.

System: MS2 coat protein
Assay: apparent Kd, MS2 coat protein; higher = weaker binding; RNA-MaP array
Outline: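 Apparent Kd was taken as the median of binding curves fitted cluster by cluster. The designed RNAs were made by transcription of sequenced DNA templates on an Illumina sequencing chip and exposed to fluorescently labeled MS2 coat protein (1.5 nM to 3 μM) at room temperature, with or without input ligand, for 0.8–1.5 h at the lowest and 10–20 min at the highest concentrations. Any design measured on fewer than 10 clusters was left out.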

[1] = designed as: OFF switch for flavin mononucleotide, no ligand
[2] = ligand present: flavin mononucleotide, designed as: OFF switch for flavin mononucleotide
[3] = designed as: ON switch for flavin mononucleotide, no ligand
[4] = ligand present: flavin mononucleotide, designed as: ON switch for flavin mononucleotide
[5] = designed as: OFF switch for tryptophan, no ligand
[6] = ligand present: tryptophan, designed as: OFF switch for tryptophan

Row | Sequence | apparent Kd [1] | apparent Kd [2] | also measured
1 | GCAUGCGGCAAGGAUAUCAAUGCUAUGGUCUAAUGAGAAGGUGCCACAUGAGGAUCACCCAUGUUUCCGGCGAG | 0.0308 µM | 0.123 µM | 
2 | GCGCUAUUUAUUGAUACCAGAUACAGGAAUCACAUGAGGAUCACCCAUGUGGAAUGAAGGAUCCCUUGGCAGCAAUAGUCAAAAU |  |  | apparent Kd (designed as: ON switch for theophylline, no ligand): 0.0178 µM; apparent Kd (ligand present: theophylline, designed as: ON switch for theophylline): 0.0109 µM
3 | GCGUGACAUGAGGAUCACCCAUGUGGCCUCGGGCUAGGAUAUGCUGAUAUACUCACCACCGCAGAAGGAGCUUCAC |  |  | apparent Kd [3]: 0.142 µM; apparent Kd [4]: 0.131 µM
4 | GCGUGUUAUAGUCAUCGUGAGCGUCCAUCCCGAGGACCGGUACGGCCGCCACUCGCCACAGGACAUGAGGAUCACCCAUGUUAUG |  |  | apparent Kd [5]: 0.015 µM; apparent Kd [6]: 0.017 µM
5 | GCUAGACAUGAGGAUCACCCAUGUGAGGAUAUUAGCCAAUCGAGUAAUCCGCUAUAGUUAAGAAGGCACGUGAU | 0.0167 µM | 0.016 µM | 
6 | GGAUCACAUGAGGAUCACCCAUGUCAGGAUAUUAUGCCCUCCCAGUUGCUGAGACAUUUAAGAAGGGACGUGUA | 0.0135 µM | 0.0143 µM | 
7 | GGAUGAAGGAAGGAUAUUACGCAGCAACGACCGUAAGAAGGUCCAACAUGAGGAUCACCCAUGUGGUGCUUACU | 0.0332 µM | 0.159 µM | 
8 | GGGUAACAUGAGGAUCACCCAUGUGAGGAUAUCCAUUGUUGGCGACCGGUACGACCACGGAGAAGGCACAGUUC | 0.035 µM | 0.0695 µM | 
9 | GGUAUCGUAGGAUAUUAAUGUAGCCACAUGAGGAUCACCCAUGUAGUUCUAGUGGACCGUUAAGAAGGACGUGAUC | 0.0661 µM | 0.0828 µM | 
10 | GGUCUACAUGAGGAUCACCCAUGUGAGUUCACGGCAGGAUAUGGGUGCCUUUUUAGGCUACCAGAAGGGCCCUCUG |  |  | apparent Kd [3]: 0.0381 µM; apparent Kd [4]: 0.0192 µM
11 | GUAGAACCGCAGAAGGCAUUGAUUCGAGAGCGAUGAGGAUAUGCUCGUCGACAUGAGGAUCACCCAUGUUUACGAUUGAGAUAU |  |  | apparent Kd [3]: 0.0151 µM; apparent Kd [4]: 0.00974 µM
12 | GUAUUACGGACGGCCGCCACUGUGGGACAUGAGGAUCACCCAUGUGGCGCUACUUACAAGUGCGACAGGACCGGGUCAUGGUUUG |  |  | apparent Kd (designed as: ON switch for tryptophan, no ligand): 0.811 µM; apparent Kd (ligand present: tryptophan, designed as: ON switch for tryptophan): 0.301 µM
13 | GUCAGGCAACAGAAGGGAGGAUAUAACCGACAUGAGGAUCACCCAUGUGUAAAAGAAACAGUCGCUCAGGAUAUGUUCAACGUG |  |  | apparent Kd [3]: 0.0159 µM; apparent Kd [4]: 0.00936 µM
14 | GUCAUUCAAGUGAGGAUAUCUGCGAUGCCGAAAGGAGAGAAGGCACAUGAGGAUCACCCAUGUGGUGUUUAUAU | 0.0345 µM | 0.0574 µM | 
15 | GUGCCACAUGAGGAUCACCCAUGUUUGGCAAGCAAAGGAUAUGGAAUGAUGGCUCGCAGCCCAGAAGGUUGUUGUG |  |  | apparent Kd [3]: 0.00452 µM; apparent Kd [4]: 0.00476 µM
16 | GUUUUCAACUUGUAGGAUAUUUCUCACGAGACAUGAGGAUCACCCAUGUAGUGAACCAGGGAUCGAAAGAAGGACAUCAUGACGGU |  |  | apparent Kd [3]: 0.0752 µM; apparent Kd [4]: 0.0499 µM
17 | UACAAAUAUCAUUACAUGAGGAUCACCCAUGUGGGACGUCGUAGAAGGGAGAUUCAAAUACAAGCUCAGGAUAUACAACUUCUG |  |  | apparent Kd [3]: 0.181 µM; apparent Kd [4]: 0.0801 µM
18 | UAGACCGAAGGAUAUACAUGAGGAUCACCCAUGUCAAGGACAUACCCACGAAAGGCACGUAGAAGGUCGGCAUA | 0.0182 µM | 0.0331 µM | 
19 | UAGCGUUCCUCAGGAUAUCCUUAAGUGGACAUGAGGAUCACCCAUGUGUGAUUCUGGGUGUUAUGGGAGAAGGGAGGGUGAUGA | 0.299 µM | 0.0475 µM | 
20 | UAUAACGAAAGAGGAUAUAUCGGCCGUCUACGGAUAGAAGGCUUUCGCUAUGGCACUGAUGAUCUACAUGAGGAUCACCCAUGU | 0.00791 µM | 0.00719 µM | 
21 | UAUAAUGAAGGAUAUACAUGAGGAUCACCCAUGUUAGACUCUCAGUCGACAGUAAUCCGUAGAAGGUCAUGCCA | 0.0123 µM | 0.0136 µM | 

Row | Sequence | apparent Kd [1] | apparent Kd [2] | also measured
22 | UAUUUGGGCAAGAAGGCAGGUUACAGCCAGCAUUAUCCACAUGAGGAUCACCCAUGUUCGGCGACUGAGGAUAUUGCCAAACCU | 0.0385 µM | 0.0375 µM | 
23 | UCAAAAUGAUAGAAGGAGGCAAUACUCGCACCUAACAUGAGGAUCACCCAUGUCUGCAGGUUGACCUAGGAUAUAUGCAGUGGA |  |  | apparent Kd [3]: 0.0146 µM; apparent Kd [4]: 0.00935 µM
24 | UCAUAUUAAGGCGAGGAUAUACACGAUCCCACAUGAGGAUCACCCAUGUUUUGAUCAUGCCCUGUGUAGAAGGCGCACCUACGGGA |  |  | apparent Kd [3]: 0.0789 µM; apparent Kd [4]: 0.0495 µM
25 | UCAUCGAGAGAGGAUAUCGUAGCAAUUCACCAGCGAGAAGGCUCGACAUGAGGAUCACCCAUGUGGCUCCGCUU | 0.0242 µM | 0.0736 µM | 
26 | UCCCAGUAACAUGAGGAUCACCCAUGUUGGAGUGUGCCUGCUCAGGAUAUUCGCGGCAUAAAAGUGAAGAAGGGAGCUCAAACG | 0.0131 µM | 0.0113 µM | 
27 | UCCCAUAUAGUAGGAUAUCUGCUACAUGAGGAUCACCCAUGUCAUAUUUUUUACCAGUCUUAGAUAGAGAAGGACUGUGGACCU |  |  | apparent Kd [3]: 0.59 µM; apparent Kd [4]: 0.373 µM
28 | UCCCGCUGCACAGGAUAUUGGAAAAUACAUGAGGAUCACCCAUGUGCUUAUAUGAGGUCUGCCUCCAAGAAGGGUGAGAUAAUC | 0.113 µM | 0.0896 µM | 
29 | UCCGGACGUUCGGCCGCCACUAAUUUACAUGAGGAUCACCCAUGUGCCAGUGGUCCGCAGAGUAAUAGGACCGGGAACCUUGGCU |  |  | apparent Kd [5]: 0.026 µM; apparent Kd [6]: 0.0292 µM
30 | UCCGGUGACCUAGGAUAUCGUUCAACUAACAUGAGGAUCACCCAUGUGGUCUGUUUUAUGCCUGUCGAGAAGGAGGUGGAUAAG | 0.0642 µM | 0.0556 µM | 
31 | UCCUAUUCAGGAUAUGCGACACGAAACAUGAGGAUCACCCAUGUCUGGGCACCUCAAAGCGCAGAAGGGAACAACG | 0.665 µM | 0.321 µM | 
32 | UCCUUGGAGUCAGGAUAUGUCGACAACGGAAUGACAGAAGGGACUUGGCAGCUUAAUUCUUCAGUACAUGAGGAUCACCCAUGU | 0.00935 µM | 0.00919 µM | 
33 | UCUCGUGUGAAGGAUAUAGAUAUUUAACAAAAGCUAGAAGGUCAAACAUGAGGAUCACCCAUGUUUACAUAGGA | 0.00877 µM | 0.0109 µM | 
34 | UCUUUUCAACAGAAGGAAUGCAGGCGAUAUGAUUGUUUCCGUCAGACAUGAGGAUCACCCAUGUAUUAGGAUAUGUGAAACAGU | 0.0062 µM | 0.00715 µM | 
35 | UGAAACUAGCCUAAGGAUAUAUAAGUGUGAACAUGAGGAUCACCCAUGUAUGGGAACAAGUGCUGAUAGAAGGUAGGAAUCUCCAA |  |  | apparent Kd [3]: 0.0803 µM; apparent Kd [4]: 0.0432 µM
36 | UGAACACUGUGAGGAUAUCCACAUGAGGAUCACCCAUGUUUCCUCAGUGAUGCUAUAGCUUCCACGGAGAAGGCACAUGUAAUC | 0.0312 µM | 0.0482 µM | 
37 | UGAGUUUACUGAGGAUAUUCGGGUCCGACGACAUGAGGAUCACCCAUGUUAGUAAUGCUGCAAGGGAAGAAGGCAGAAAGAACU | 0.0137 µM | 0.0107 µM | 
38 | UGCACCGCAGGAUAUACAAUGGAGGACGUUGUGAAUCAUAGACAUGAGGAUCACCCAUGUAGAAGGGCGUAUAA | 0.034 µM | 0.0785 µM | 
39 | UGCCCACAGGAGAAGGUGGCUCAACCAGAGCGCCAAGGAUAUCCGGAGUUACUCCUCACUACAUGAGGAUCACCCAUGUUUCAU | 0.0715 µM | 0.0546 µM | 
40 | UGGGCGGAAGGAUAUACAUGAGGAUCACCCAUGUGUCUUUUGCUGAUGGGUGCAUAGUGUAGAAGGUCCAGUGU | 0.0937 µM | 0.0387 µM | 
41 | UGUUUGCAAAGAGGAUAUUGGCCAACUGCUGGACAAGAAGGCUUUUAACAAGAUCCUUACAUGAGGAUCACCCAUGUUAGCGUA | 0.0693 µM | 0.115 µM | 
42 | UUAAAACUAGGAUAUACAUGAGGAUCACCCAUGUGAACACACAAACAAAGAAAAUAAUGUAGAAGGAGACUAUA | 0.0108 µM | 0.00887 µM | 
